ABCG2 inh: inhibitors of human ABCG2 transporter, ABCB1 counter-screen; IgMXP3 cells, JC-1 efflux, flow cytometry; inhibition, % at 6.6 µM; 190,000 tested, 0.1% active; AID 1325;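 active = inhibition above 80%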;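 also: 0% = DMSO and 100% = nicardipine control wells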
Target sequence (Q9UNQ0 whole entry, looked up): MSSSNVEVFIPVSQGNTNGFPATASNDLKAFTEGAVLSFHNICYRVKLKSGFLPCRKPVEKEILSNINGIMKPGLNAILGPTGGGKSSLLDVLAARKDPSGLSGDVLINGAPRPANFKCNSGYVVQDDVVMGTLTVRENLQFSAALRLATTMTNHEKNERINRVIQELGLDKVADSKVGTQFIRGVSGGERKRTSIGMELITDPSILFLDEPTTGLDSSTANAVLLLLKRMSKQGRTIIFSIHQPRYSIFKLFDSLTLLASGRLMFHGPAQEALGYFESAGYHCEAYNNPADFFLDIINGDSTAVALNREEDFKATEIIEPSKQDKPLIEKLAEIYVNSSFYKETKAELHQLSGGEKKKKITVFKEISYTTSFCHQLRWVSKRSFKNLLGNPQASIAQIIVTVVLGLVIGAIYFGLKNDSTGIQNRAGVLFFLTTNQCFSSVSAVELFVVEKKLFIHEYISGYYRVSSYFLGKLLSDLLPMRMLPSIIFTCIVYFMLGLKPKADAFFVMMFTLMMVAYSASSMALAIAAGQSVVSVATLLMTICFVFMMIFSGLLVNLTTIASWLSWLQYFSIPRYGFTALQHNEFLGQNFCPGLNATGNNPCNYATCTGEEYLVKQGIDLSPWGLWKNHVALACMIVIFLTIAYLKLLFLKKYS
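Read-out basis: Efflux inhibition in percent versus controls | Test system: ABCG2 IgMXP3 and barcoded ABCB1 CCRF-Adr cell mix | Quantity: 3 million cells/mL in well | Schedule: 10 min at 25 °C | Control set: Nicardipine as high control, DMSO as low control | Reagent: JC-1 as fluorescent efflux pump substrate | Signal: Flow cytometry of retained JC-1 fluorescence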
MEKK3 PB1 HTS: MEKK3-MEK5 PB1 interaction, increase or decrease; AID 1529; binding response (% of control), % at 10 µM; bead-based flow cytometry, Alexa488-MEK5 binding to MEKK3; actives lie on both sides; 0 = blocked by unlabeled MEK5, 100 = vehicle; 290,000 tested, 1.4% active;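 active = binding response more than 3 SD above or below the average of its plate-row segment, actives on both sides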;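 also: Alexa488 bead fluorescence after subtracting the streptavidin-only scavenger bead signal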
MEKK2mut PB1 HTS: signal of MEK5 binding to mutant human MEKK2 PB1 domain | bead flow cytometry, Alexa488-MEK5 binding to MEKK2 mutant | percent response, % at 10 µM | 290,000 tested, 0.35% active | AID 1530; in the data active = percent response above about 24%, passing the limit was not always enough
ABCB1 inh: inhibitors of human ABCB1 transporter, ABCG2 counter-screen. CCRF-Adr cells, JC-1 efflux, flow cytometry. inhibition, % at 6.6 µM. 190,000 tested, 0.067% active. P08183; in the data active = inhibition above about 40%;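 also: 0% = vehicle and 100% = reference inhibitor; higher value means more JC-1 retained so stronger ABCB1 efflux block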
MEKK2wt PB1 HTS: raises or lowers MEK5 binding to wildtype human MEKK2 PB1 domain; binding response (% of control), % at 10 µM; bead flow cytometry, Alexa488-MEK5 binding to MEKK2 WT; actives lie on both sides; Q9Y2U5; 290,000 tested, 1.1% active; AID 1531; in the data active = binding response below about 67% or above about 130%
Efflux pump mplx: blocks antifungal efflux pumps in multiplex yeast assay | S. cerevisiae Candida pump triplex, Nile Red efflux | inhibition, % at 10 µM | 330,000 tested, 0.44% active;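 active = plate passing quality check with inhibition over a set limit, or well fluorescence over plate mean plus 4 SD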;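 also: Nile Red retained in pooled yeast measured as flow cytometry median fluorescence; 0% = buffer negative control and 100% = Enniatin B positive control; higher means more Nile Red kept so more efflux inhibition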
MEKK2wt confirm: raises or lowers MEK5 binding to wildtype human MEKK2, retest. shares compounds with MEKK3 PB1 HTS. bead flow cytometry, Alexa488-MEK5 binding to MEKK2 WT; actives lie on both sides. binding response (% of control), % at 10 µM. 5,900 tested, 2.4% active. AID 1892; in the data active = binding response below about 16% or above about 210%; inactive = in between
MEKK2mut confirm: signal of MEK5 binding to mutant human MEKK2, retest; shares compounds with MEKK3 PB1 HTS; bead flow cytometry, Alexa488-MEK5 binding to MEKK2 mutant; percent response, % at 10 µM; 5,900 tested, 2% active; AID 1893; in the data active = percent response mostly above about 71%, no sharp cut-off; inactive = mostly below about 38%;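 also: higher means compound restores mutant binding toward wildtype level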
MEKK3-MEK5 inh: MEKK3-MEK5 PB1 inhibition, single concentration confirmation | shares compounds with MEKK3 PB1 HTS | bead flow cytometry, Alexa488-MEK5 binding to MEKK3; stronger effect = lower value | binding response (% of control), % at 10 µM | 5,900 tested, 1.8% active | AID 1894;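 active = binding response below 72% of control, or above a set upper limit, though filed actives all read lower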;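 also: 100% = DMSO only wells and 0% = binding blocked by excess unlabeled MEK5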
Starred values were filed as active, the others as inactive; · = no result shown; [ ] = dose if it differs, or a comment. Only some compounds are listed: those with a hit (about 2.5% of all), similar ones and a draw of the others.

SMILES	ABCG2 inh	MEKK3 PB1 HTS	MEKK2mut PB1 HTS	ABCB1 inh	MEKK2wt PB1 HTS	Efflux pump mplx	MEKK2wt confirm	MEKK2mut confirm	MEKK3-MEK5 inh
CCN(CC)CCNC(=S)NC(=O)c1cn(-c2ccccc2)nc1-c1ccc(OC)cc1	8	107	28	2	148*	0	138	21	109
O=C(Nc1ccccc1C(=O)NCCCn1ccnc1)c1ccccc1	6	101	10	1	105	-2	·	·	·
O=C(OC1CCCCC1=O)c1cc(Cl)ccc1[N+](=O)[O-] (stereo not drawn)	5	100	-7	2	94	0	·	·	·
O=C(NCc1ccncc1)C(F)(F)C(F)(F)C(=O)NCc1ccncc1	0	105	3	0	104	0	·	·	·
Oc1ccc(Nc2nc(NCC3CCCO3)c3ccccc3n2)cc1 (stereo not drawn)	7	100	15	1	128	·	·	·	·
CCN1CCN(c2cc(C)c3cc(NC(=S)N4CCN(c5ccccc5)CC4)ccc3n2)CC1	3	101	8	0	121	0	·	·	·
O=C(Nc1ccc2c(c1)OCO2)C(=O)c1c[nH]c2ccccc12	·	99	1	·	100	0	·	·	·
CCOC(=O)c1c(CSCc2ccccc2)oc2ccc(O)c(CN(C)C)c12	·	104	18	·	137*	0	139	21	106
C=C1CCN([C@H](C(=O)NCc2ccc(Cl)cc2)C(C)C)S(=O)(=O)c2ccccc21	·	80*[inhibitor]	-3	·	96	0	95	-5	97
CC1CCN(C(=O)COC(=O)CCc2c[nH]c3ccccc23)CC1	2	50*[inhibitor]	-14	0	65	0	106	5	106
O=C(NCc1ccco1)c1ccc(Cn2c(=O)c3ccccc3n(Cc3ccc(Cl)cc3)c2=O)cc1	1	133*	8	1	122	0	108	3	105
COc1ccc(N2C(=O)/C(=C/c3cccnc3)NC2=S)cc1	5	138*	2	0	112	0	87	-2	99
Cc1cc(C)cc(-c2nnc(SCC(=O)NCc3cccs3)o2)c1	8	1.0*[inhibitor]	-20	1	-2.0*[inhibitor]	0	113	6	102
CC1(C)C2([N+](=O)[O-])CN3CC1([N+](=O)[O-])CN(C2)C3c1ccccc1 (stereo not drawn)	4	101	-4	0	102	0	·	·	·
CCN(CC)c1nc2ccccc2c(N)c1-c1ccccc1	0	114	26*	0	123	0	106	0	99
Cc1cc(C)c(C(=O)CN2C(=O)NC3(CCCCCC3)C2=O)cc1C	3	106	-2	2	102	0	·	·	·
COCCn1c(=O)[nH]c2cc(C(=O)NCCc3ccc(S(N)(=O)=O)cc3)ccc2c1=O	1	135*	4	0	118	0	100	-5	103
CC1(C)OC(=O)C(=NNc2ccc(O)cc2)C(=O)O1	15	·	·	0	·	0	·	·	·
Cc1nc2ccc(-c3nc4ccc(N)cc4[nH]3)cc2[nH]1	-1	25*[inhibitor]	·	-1	·	0	104	12	98
Cc1ccc(Cn2nnc3c(=O)[nH]c(C4CCN(S(=O)(=O)c5cc(C)ccc5C)CC4)nc32)cc1	14	93	-5	1	87	0	·	·	·
Nc1nc(-c2ccccc2)c(-c2ccccc2)n1N	·	101	7	·	107	0	·	·	·
COc1cc(/C=N/NC(=O)C2(O)c3ccccc3-c3ccccc32)ccc1O	1	148*	0	0	108	0	99	-11	100
CC(=O)c1ccc(NC(=O)CSc2nnc(Cn3cnc4ccccc43)o2)cc1	2	104	-1	1	104	0	·	·	·
O=C(/C=N/O)NCc1ccncc1	1	123*	15	0	125	0	96	-1	98
O=C(N/N=C/c1cccc(NC(=O)c2ccc(Cl)cc2)c1)c1ccc(O)cc1	·	44*[inhibitor]	-13	·	38*[inhibitor]	0	96	-2	101
SMILES	ABCG2 inh	MEKK3 PB1 HTS	MEKK2mut PB1 HTS	ABCB1 inh	MEKK2wt PB1 HTS	Efflux pump mplx	MEKK2wt confirm	MEKK2mut confirm	MEKK3-MEK5 inh
c1ccc(CN2CCN(c3nc(NCc4ccco4)c4ccccc4n3)CC2)cc1	1	112	29	1	168*	-6	167	46	111
S=C(Nc1cccc(Cl)c1)N(CCCN1CCCC1)Cc1cccn1Cc1ccc(Cl)cc1	2	105	8	3	262*	0	221*	63	114
Cc1cc(C2=NNC(=NCCc3ccccc3)SC2)c(C)n1CC1CCCO1 (stereo not drawn)	2	105	24	2	150*	0	135	27	100
CCN(CC)CCOc1ccc2c(c1)C(=NO)c1cc(OCCN(CC)CC)ccc1-2	0	100	3	0	117	0	·	·	·
CC(C)(C)C(=O)Nc1ccc2oc(-c3cc(F)c(F)cc3Cl)nc2c1	10	1.0*[inhibitor]	-19	1	1.0*[inhibitor]	0	103	-2	100
CC(Sc1nnc(Cc2ccc3c(c2)OCO3)o1)C(N)=O (stereo not drawn)	2	133*	5	0	116	0	101	-4	99
CC(NC(=O)/C(=C/c1ccc2c(c1)OCO2)NC(=O)c1cccc([N+](=O)[O-])c1)C(=O)O (stereo not drawn)	0	92	-8	0	84	0	·	·	·
Cc1cc(N2CCN(C)CC2)nc2ccc(NC(=S)NCc3cccs3)cc12	0	110	21	0	141*	0	124	15	104
CCCCNC(=S)N/N=C1\C(=O)c2cccc3cccc1c23	14	71*[inhibitor]	-5	-1	74	0	97	-3	97
CN(C)CCCNC(=O)/C(=C\c1ccc(-c2cccc([N+](=O)[O-])c2)o1)NC(=O)c1ccccc1	2	109	6	0	101	0	·	·	·
Nc1nc(Nc2ccc(Cl)cc2)n[nH]1	0	103	2	0	104	0	·	·	·
Cc1cc(C(=O)N/N=C/c2cc(N=Nc3ccccc3)ccc2O)n[nH]1	-9	38*[inhibitor]	-4	-1	66	0	79	-16	86

High-throughput results (PubChem BioAssay)
